According to ChEMBL document CHEMBL4177769, “Highly Selective and Potent Ectonucleotide Pyrophosphatase-1 (NPP1) Inhibitors Based on Uridine 5'-Pα,α-Dithiophosphate Analogues” (J Med Chem, 2018):
The source made the active and inactive calls. The rule behind the calls is not given here.

Experiments:
[1] = biological target: T1, Ectonucleoside triphosphate diphosphohydrolase 8 (Homo sapiens) (UniProt Q5MY95); experiment: Inhibition of human NTPDase8 at 100 uM using ATP as substrate preincubated for 3 mins followed by substrate addition measured after 10 mins by malachite green reagent-based assay
T1 sequence (whole entry): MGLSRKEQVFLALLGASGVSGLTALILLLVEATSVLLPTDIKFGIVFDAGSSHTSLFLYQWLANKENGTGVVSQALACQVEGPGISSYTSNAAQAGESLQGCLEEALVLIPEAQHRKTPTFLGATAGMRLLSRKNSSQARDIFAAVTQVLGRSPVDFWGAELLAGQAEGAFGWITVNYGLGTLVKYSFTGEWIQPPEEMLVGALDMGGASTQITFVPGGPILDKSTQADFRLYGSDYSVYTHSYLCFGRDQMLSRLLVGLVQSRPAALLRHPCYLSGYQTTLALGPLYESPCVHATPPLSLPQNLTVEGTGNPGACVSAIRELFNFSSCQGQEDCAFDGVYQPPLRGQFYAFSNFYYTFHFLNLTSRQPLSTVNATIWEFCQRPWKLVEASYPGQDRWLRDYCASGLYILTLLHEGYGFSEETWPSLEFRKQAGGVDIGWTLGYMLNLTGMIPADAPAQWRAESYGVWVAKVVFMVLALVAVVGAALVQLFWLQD
Method in brief: (§1)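 Compound at 100 μM, 3 min preincubation, 100 μM ATP, 10 min. Stopped with malachite green; Pi read at 630 nm. Blank with enzyme added after stop subtracted. Activity with ATP alone taken as 100%.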

[2] = biological target: T2, Ectonucleoside triphosphate diphosphohydrolase 3 (Homo sapiens) (UniProt O75355); experiment: Inhibition of human NTPDase3 at 100 uM using ATP as substrate preincubated for 3 mins followed by substrate addition measured after 10 mins by malachite green reagent-based assay; method in brief: as §1
T2 sequence (whole entry): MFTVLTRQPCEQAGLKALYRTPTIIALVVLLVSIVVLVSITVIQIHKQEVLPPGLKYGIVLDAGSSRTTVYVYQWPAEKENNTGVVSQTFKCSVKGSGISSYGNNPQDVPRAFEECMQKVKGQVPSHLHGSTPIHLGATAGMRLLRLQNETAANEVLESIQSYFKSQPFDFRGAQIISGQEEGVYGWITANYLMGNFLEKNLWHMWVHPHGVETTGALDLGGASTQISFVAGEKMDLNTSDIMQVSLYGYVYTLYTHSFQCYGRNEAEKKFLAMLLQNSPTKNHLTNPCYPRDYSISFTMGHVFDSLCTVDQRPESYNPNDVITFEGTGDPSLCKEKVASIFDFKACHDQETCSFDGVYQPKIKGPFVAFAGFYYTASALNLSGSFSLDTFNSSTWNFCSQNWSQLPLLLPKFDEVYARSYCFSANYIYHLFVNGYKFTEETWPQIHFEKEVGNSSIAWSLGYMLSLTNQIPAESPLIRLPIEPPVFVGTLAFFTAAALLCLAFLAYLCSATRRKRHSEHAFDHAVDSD

[3] = biological target: P2Y purinoceptor 6 (Homo sapiens) (UniProt Q15077); experiment: Agonist activity at recombinant human P2RY6 expressed in AD293 cells assessed as increase in intracellular calcium levels by Fluo-4/AM dye-based spectrofluorometer; type: functional, cell-based
Sequence of P2Y purinoceptor 6 (Homo sapiens) (Q15077 whole entry): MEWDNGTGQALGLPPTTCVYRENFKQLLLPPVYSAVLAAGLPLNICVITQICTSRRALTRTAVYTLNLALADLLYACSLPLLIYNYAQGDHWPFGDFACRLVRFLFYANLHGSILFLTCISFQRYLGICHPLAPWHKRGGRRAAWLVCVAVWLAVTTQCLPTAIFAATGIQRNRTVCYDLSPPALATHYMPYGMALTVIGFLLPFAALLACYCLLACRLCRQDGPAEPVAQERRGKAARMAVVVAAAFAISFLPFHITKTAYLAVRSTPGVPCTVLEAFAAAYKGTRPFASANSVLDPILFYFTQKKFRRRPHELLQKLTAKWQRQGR
Method in brief: (§2)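 Human P2Y2, P2Y4 or P2Y6 receptor stably expressed in AD293 cells. Compound at 100 μM. Agonism read as change in intracellular calcium (Δ[Ca2+]i), with UDP or UTP as control.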

[4] = biological target: P2Y purinoceptor 6 (Homo sapiens) (UniProt Q15077); experiment: Agonist activity at recombinant human P2RY6 expressed in AD293 cells assessed as increase in intracellular IP1 levels; type: functional, cell-based
Method in brief: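 Human P2Y6 receptor stably expressed in AD293 cells. Compound at 100 μM. Gq activation read as accumulation of inositol 1-phosphate (IP1).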

[5] = biological target: P2Y purinoceptor 4 (Homo sapiens) (UniProt P51582); experiment: Agonist activity at recombinant human P2RY4 expressed in AD293 cells assessed as increase in intracellular calcium levels by Fluo-4/AM dye-based spectrofluorometer; type: functional, cell-based; method in brief: as §2
Sequence of P2Y purinoceptor 4 (Homo sapiens) (P51582 whole entry): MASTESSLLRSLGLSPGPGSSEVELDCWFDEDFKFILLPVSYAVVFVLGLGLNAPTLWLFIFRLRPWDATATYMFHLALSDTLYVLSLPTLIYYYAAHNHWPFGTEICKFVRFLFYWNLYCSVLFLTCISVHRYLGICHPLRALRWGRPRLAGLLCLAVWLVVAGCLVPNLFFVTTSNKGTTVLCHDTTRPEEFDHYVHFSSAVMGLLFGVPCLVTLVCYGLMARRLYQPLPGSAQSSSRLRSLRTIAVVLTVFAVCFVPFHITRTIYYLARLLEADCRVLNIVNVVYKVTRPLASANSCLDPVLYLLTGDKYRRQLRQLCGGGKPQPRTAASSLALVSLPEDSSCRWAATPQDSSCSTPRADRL

[6] = biological target: T3, Ectonucleoside triphosphate diphosphohydrolase 2 (Homo sapiens) (UniProt Q9Y5L3); experiment: Inhibition of human NTPDase2 at 100 uM using ATP as substrate preincubated for 3 mins followed by substrate addition measured after 10 mins by malachite green reagent-based assay; method in brief: as §1
T3 sequence (whole entry): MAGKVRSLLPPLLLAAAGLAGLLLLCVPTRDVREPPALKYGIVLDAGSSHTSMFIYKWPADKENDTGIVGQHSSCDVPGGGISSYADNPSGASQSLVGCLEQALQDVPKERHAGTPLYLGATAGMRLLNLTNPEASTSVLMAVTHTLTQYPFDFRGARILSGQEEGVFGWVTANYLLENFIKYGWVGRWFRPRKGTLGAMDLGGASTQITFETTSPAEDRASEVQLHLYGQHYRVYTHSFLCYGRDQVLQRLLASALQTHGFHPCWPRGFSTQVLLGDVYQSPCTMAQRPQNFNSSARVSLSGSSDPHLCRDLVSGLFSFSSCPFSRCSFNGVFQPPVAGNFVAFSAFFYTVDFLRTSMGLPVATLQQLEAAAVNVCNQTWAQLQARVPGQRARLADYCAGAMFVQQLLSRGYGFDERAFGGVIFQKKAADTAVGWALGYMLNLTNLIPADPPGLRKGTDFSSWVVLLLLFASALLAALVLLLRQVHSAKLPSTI

Question: How did the inhibition [1] turn out when `O=c1ccn([C@@H]2O[C@H](COP(=S)(S)OP(=O)(O)O)[C@@H](O)[C@H]2O)c(=O)[nH]1` (stereo partly drawn) was run?
Answer: The inhibition was 15%.

Question: And the inhibition [2]?
Answer: Its inhibition is 15%.

Question: What about the Activity [3] of the same molecule?
Answer: The Activity was “Active”.

Question: And the Activity [4]?
Answer: The Activity was “Active”.

Question: And the Activity [5]?
Answer: Its Activity is “inactive”.

Question: And the inhibition [6]?
Answer: Its inhibition is 15%.

Question: What does the source list for `O=c1ccn([C@@H]2O[C@H](COP(=S)(S)OP(=O)(O)CP(=O)(O)O)[C@@H](O)[C@H]2O)c(=O)[nH]1` (stereo partly drawn)?
Answer: inhibition [1]: 15%; inhibition [2]: 15%; Activity [3]: Active; Activity [4]: inactive; Activity [5]: inactive; inhibition [6]: 15%

Question: How did the inhibition [1] turn out when `O=c1ccn([C@@H]2O[C@H](COP(=S)(S)OP(=O)(O)OP(=O)(O)O)[C@@H](O)[C@H]2O)c(=O)[nH]1` (stereo partly drawn) was run?
Answer: Its inhibition is “inactive”.

Question: What about the inhibition [2] of the same molecule?
Answer: Its inhibition is “inactive”.

Question: What about the Activity [3] of the same molecule?
Answer: Its Activity is “Active”.

Question: What about the Activity [4] of the same molecule?
Answer: Its Activity is “Active”.

Question: And the Activity [5]?
Answer: Its Activity is “inactive”.

Question: And the inhibition [6]?
Answer: Its inhibition is “inactive”.
